# Assay outcomes from PubChem BioAssay.
# This is a sample that favours compounds with a hit; in the whole collection about 1.9% have one here.
# 697 NFkB inh – inhibitors of PMA/ionomycin-induced NF-kB reporter, 697 cells, primary screen, B-cell NF-kB inhibitor project, cell-based, luminescence, uHTS; 697 B-cell NF-kB luciferase reporter, 16 h; inhibition, % at 4 µM; 330,000 compounds, 0.33% hits; AID 435022, 2010; in the data active means inhibition above about 35%
# H9c2 TAG inh – inhibitors of triacylglycerol accumulation, primary screen, cell-based, uHTS, fluorescence, H9c2; H9c2 cells, Nile Red lipid (TAG) fluorescence; cells loaded with 200 µM oleic acid; inhibition, % at 12.5 µM; 230,000 compounds, 0.66% hits; AID 651582, 2012;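 active means pattern-corrected inhibition of lipid staining of at least 50% with the nuclear-stain viability signal not falling by more than 50%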;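 further: 0% = DMSO wells and 100% = triacsin C control wells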
# APP 5UTR inh – inhibitors of APP translation via 5'UTR reporter, primary screen, APP 5'UTR luciferase, SH-SY5Y cells; 190,000 compounds, 0.82% hits; AID 1285, 2008; SH-SY5Y APP 5'UTR-luciferase reporter, luminescence; inhibition, % at 2 µM;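 active means inhibition above a set limit, derived from the sample mean plus 3 SD, cut at about 45% in these data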
# aSyn 5UTR inh – MLPCN primary screen, SNCA 5' untranslated region. 300,000 compounds, 0.82% hits. alpha-synuclein 5'UTR reporter, inhibitor activity. inhibition, % (tested at 7.5 µM); in the data active means inhibition above about 60%;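 further: H4 neuroglioblastoma cells stably carrying SNCA 5'UTR luciferase fusion; 0% = DMSO wells and 100% = positive control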
# Lipid droplet – inhibitors of hepatocyte lipid droplet formation, primary screen, imaging, high-throughput imaging, BODIPY stain; 240,000 compounds, 0.4% hits; inhibition, % at 6.5 µM; AML12 mouse hepatocytes, oleate lipid droplets;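 active means lipid droplet intensity inhibited by at least 50%, with more than 500 cells counted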
#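 Test system: AML12 hepatocytes (mouse); reagent: oleate loading, 100 µM; dosing: one dose, 6.5 µM compound; incubation: overnight exposure; signal: fluorescence imaging, 20x objective, two fields per well; read-out basis: % inhibition of corrected integrated BODIPY droplet signal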
# Jurkat NFkB inh – inhibitors of induced NF-kB luciferase reporter, primary screen, TCR NF-kB activation inhibitor project, cell-based, luminescence, uHTS. Jurkat, PMA/ionomycin-induced NF-kB luciferase reporter. inhibition, % at 4 µM. 330,000 compounds, 0.53% hits; in the data active means inhibition above about 50%
# Jurkat NFkB conf – PMA/ionomycin-induced NF-kB reporter inhibitors, Jurkat retest, confirmation, T-cell NF-kB inhibitor project, cell-based, luminescence, single concentration. shares compounds with Jurkat NFkB inh. Jurkat NF-kB luciferase, 16 h. inhibition, % at 4 µM. 2,700 compounds, 27% hits. AID 435020, 2010;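 active means inhibition reaching about 45% at 4 µM in either replicate, limit read from the data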;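 further: plate controls were PMA/ionomycin stimulated DMSO wells for no effect and unstimulated DMSO wells for full effect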
# 697 NFkB conf – PMA/ionomycin-induced NF-kB reporter inhibitors, 697 retest, confirmation, B-cell NF-kB inhibitor project, cell-based, luminescence, single concentration; 697 B-cell NF-kB luciferase, 16 h; shares compounds with 697 NFkB inh; inhibition, % at 4 µM; 2,000 compounds, 35% hits; in the data active means inhibition mostly above about 28%, no sharp cut-off; inactive means mostly below about 22%
# * hit, by the source's call; i = inactive; ? = inconclusive; . = not tested or not shown.
SMILES,697 NFkB inh,H9c2 TAG inh,APP 5UTR inh,aSyn 5UTR inh,Lipid droplet,Jurkat NFkB inh,Jurkat NFkB conf,697 NFkB conf
COc1ccc(C)c2sc(=NC(=O)c3ccc(C(C)=O)cc3)n(C)c12,-358.8,9.2,.,-19.9,-10.5,-251.1,-136.3,-154.6
CCN(CC)CCCNC(=O)c1[nH]c2ccccc2c1Sc1ccc(Cl)cc1,-3.0,.,.,39.3,-17.1,-21.7,.,.
CCn1c2ccccc2c2cc(NC(=O)c3ccc(=O)oc3)ccc21,7.8,-5.8,.,-11.9,-2.0,-7.3,.,.
O=C(CCNC(=O)C1CCN(S(=O)(=O)c2ccccc2)CC1)NCc1ccc(Cl)cc1,2.1,.,.,22.0,-1.8,17.9,.,.
C#CC(=O)N(c1cccc(OC)c1)C(C(=O)NC1CCCC1)c1cccs1 (stereo unspecified),103.0*,.,19.1,92.3*,.,98.9*,94.2*,99.8*
Cc1nc(-c2ccc(NC(=O)c3ccccc3)cc2)cs1,-84.9,-7.9,-184.3,-13.3,5.5,-194.9,-124.8,.
O=C(Nc1ccc(SC(F)(F)F)cc1)c1ccccn1,-262.8,-2.8,-149.7,10.9,1.6,-179.6,-128.7,-345.5
Cc1ccc2cc3cc(C(=O)N4CCCCC4C)oc3nc2c1 (stereo unspecified),-329.3,10.4,-196.6,-199.7,.,-210.2,-160.3,-289.6
c1ccc(-c2nc3cc4ccccc4cc3[nH]2)nc1,-272.0,-11.1,-156.7,51.5,30.6,-58.6,.,-315.2
CC1CN/C(=C\C(=O)c2ccc(Cl)cc2)C(=O)N1 (stereo unspecified),-252.3,.,-174.6,34.8,26.1,-150.6,-97.5,-174.1
COc1ccc(-c2cc3cc4c(cc3cn2)OCO4)cc1,-278.7,-4.2,.,.,.,-4.5,.,-351.9
C[C@@H]1C=CC(=O)O[C@@H]1c1ccc(C(F)(F)F)cc1,60.4*,.,.,-60.4,24.3,97.2*,96.8*,-40.6
Nc1cccc2c1C(=O)N(CCOc1ccccc1F)C2=O,-318.9,.,.,30.2,2.5,-182.9,-119.7,-360.0
O=C(Nc1ccccc1)C(=O)c1c[nH]c2ccccc12,-299.5,.,.,-53.6,13.7,-214.9,-142.8,-328.5
N#Cc1cc2cc3c(cc2nc1SCC(=O)N1CCCC1)OCCO3,-65.0,.,.,-84.6,11.2,-167.1,-24.0,.
COC(=O)c1c(NC(=O)Cc2ccccc2)sc2c1CCN(C(C)C)C2,-18.7,-4.2,.,4.0,-1.0,-25.7,.,.
CC(C)(C)c1ccc(NC(=O)c2ccsc2)cc1,-324.1,0.7,.,-52.4,-43.1,-180.1,-166.4,-368.4
CN1/C(=C\C=[N+](C)c2ccccc2)C(C)(C)c2ccccc21,83.4*,.,9.7,16.3,.,74.3*,65.7*,56.7*
CCN(CC)CCn1c2c(c(SCC(=O)Nc3ccc(C)c(F)c3)nc1=O)CCC2,-4.3,11.5,.,-19.8,.,-5.9,.,.
Cc1[nH]c2ccccc2c1/C=C/c1nc2ccccc2c(=O)[nH]1,-134.1,43.3,.,-98.2,5.9,-167.7,-32.8,.
Cc1ccc(N=Nc2cc(C)ccc2N)cc1,-325.5,16.3,.,?,22.7,-97.7,.,-156.7
CN(C)S(=O)(=O)c1ccc(C(=O)Nc2nnc(SCC(=O)N3CCOCC3)s2)cc1,.,29.7,.,.,.,.,.,.
CC(C)(C)c1ccc(/C=N/Nc2ccc(C(=O)O)cc2)cc1,-277.4,4.4,-55.3,12.9,-3.6,59.0*,33.3,22.1
CC(C)CCN(C(=O)c1ccc(Br)cc1)c1c(N)n(Cc2ccccc2)c(=O)[nH]c1=O,6.3,2.5,.,.,.,0.6,.,.
Cc1ccccc1C(=O)NC(C(N)=O)P(=O)(OC(C)C)OC(C)C (stereo unspecified),-0.1,12.9,.,-6.0,2.3,9.4,.,.
SMILES,697 NFkB inh,H9c2 TAG inh,APP 5UTR inh,aSyn 5UTR inh,Lipid droplet,Jurkat NFkB inh,Jurkat NFkB conf,697 NFkB conf
O=C(Nc1ncc([N+](=O)[O-])s1)c1cccc([N+](=O)[O-])c1,-449.9,.,.,31.7,-5.4,-71.7,.,-444.5
CCOC(=O)c1cccc(N2C(=O)C3C4C=CC(CC4)C3C2=O)c1 (stereo unspecified),-16.4,.,.,10.2,-1.4,-23.8,.,.
COc1cccc2c1C(CO)N1C(C#N)C3CC(C(=O)O)C(C1C2)N3C (stereo unspecified),103.7*,.,.,.,-23.8,97.2*,96.4*,102.2*
COc1cccc(NC(=O)COC(=O)C2CCCCC2)c1,7.1,-1.8,.,.,.,-195.3,15.9,.
Cc1ccc(C2/C(=C(\O)c3ccc4c(c3)OCCO4)C(=O)C(=O)N2Cc2cccnc2)cc1 (stereo unspecified),-0.7,.,.,-8.8,-15.9,4.4,.,.
CCOC(=O)c1cc(CC)sc1NC(=O)c1ccc(N2C(=O)CCC2=O)cc1,19.1,.,3.4,-17.6,2.4,16.1,.,.
N#Cc1c(/N=C/c2cccs2)sc2c1CCCCC2,-426.0,-10.9,-148.6,-186.0,4.3,-134.6,.,-209.3
CC1(C)N=C(N)N=C(N)N1c1cccc(C#N)c1,.,9.2,.,.,.,.,.,.
O=C(N/N=C/C(Cl)=C\c1ccccc1)c1cccs1,-217.4,2.9,.,-92.0,1.4,-166.5,-91.9,.
Cc1ccc2c(c1)sc1nc(=O)n(-c3cccc(Cl)c3)c(=O)n12,-77.6,.,-16.5,-208.6,.,-166.8,-34.3,.
Cn1nc(CC(=O)Nc2ccc3c(c2)OCCO3)c2ccccc2c1=O,42.8*,-31.9,4.7,15.9,-55.2,52.5*,66.2*,40.7*
Nc1ccc(N(CCO)CCO)cc1,1.3,2.9,-3.1,-41.4,-2.5,13.3,.,.
O=C(CSc1nc2ccccc2o1)Nc1nncs1,-10.6,-8.0,.,-12.8,-34.7,-12.6,.,.
Nc1nc(Nc2ccc(Cl)cc2)nc2ccccc12,-439.9,.,-114.6,7.6,-10.5,-181.1,-100.2,-366.9
CC1Cc2cc(-c3csc(NC(=O)Cc4cccs4)n3)ccc2N1S(C)(=O)=O (stereo unspecified),56.0*,.,3.2,-19.6,-3.5,57.1*,76.2*,23.8
CCOc1ccccc1NC(=O)CN1CCN(Cc2ccccc2)CC1,1.2,.,.,-1.1,.,-1.9,.,.
C=CCN=c1scc(-c2ccccc2)n1/N=C/c1ccccn1,i,-27.9,-99.3,-67.8,-18.2,-199.1,-88.6,i
COc1cccc(/C=N/NC(=O)c2ccc(N3CCCC3=O)cc2)c1,-467.7,.,.,-112.3,9.3,27.1,.,-142.4
